Activity, Residual peptide remaining after 60 min and IC50 data for 11 molecules are collected here from ChEMBL document CHEMBL1126044, “Affinity of human growth hormone-releasing factor (1-29)NH2 analogues for GRF binding sites in rat adenopituitary” (J Med Chem, 1992).

Experiment [1] has as its target T1, Growth hormone-releasing hormone receptor (Rattus norvegicus) (UniProt Q02644).
T1 sequence (whole entry): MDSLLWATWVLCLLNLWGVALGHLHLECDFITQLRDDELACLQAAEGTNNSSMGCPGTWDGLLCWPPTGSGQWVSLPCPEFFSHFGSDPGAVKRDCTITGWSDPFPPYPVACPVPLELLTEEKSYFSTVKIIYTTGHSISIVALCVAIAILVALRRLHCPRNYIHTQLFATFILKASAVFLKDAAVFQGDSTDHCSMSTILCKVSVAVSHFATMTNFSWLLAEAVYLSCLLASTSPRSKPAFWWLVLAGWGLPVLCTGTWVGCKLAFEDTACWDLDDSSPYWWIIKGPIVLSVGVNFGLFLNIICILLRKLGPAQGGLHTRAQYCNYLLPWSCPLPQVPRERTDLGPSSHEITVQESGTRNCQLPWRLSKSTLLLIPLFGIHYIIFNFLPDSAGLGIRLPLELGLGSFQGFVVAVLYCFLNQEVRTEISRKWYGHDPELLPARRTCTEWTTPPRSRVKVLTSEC
As to the kind of experiment: Relative affinity compared to hGRF(1-29)NH2. It counts as functional. In a few lines: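 Radioligand competition in rat anterior pituitary homogenate using [125I-Tyr10]hGRF(1-44)NH2 at 35–50 pM and peptides at 0–1000 nM, 60 min at 23 °C. Relative affinity is the binding IC50 expressed as a percentage relative to hGRF(1-29)NH2.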

The species named for experiment [2] is Rattus norvegicus. Nature of the experiment: Residual concentration after 60 min incubation with pituitary homogenates, in the binding assay conditions, by quantitative HPLC method. It counts as functional. In a few lines: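 Peptide at 10 µM incubated with rat pituitary homogenate (150 µg protein/100 µL) in binding-assay conditions at 23 °C for 0 and 60 min. Reaction stopped with cold 50 mM phosphate pH 0.8 and centrifugation. Controls without homogenate accounted for adsorption. Remaining peptide measured by C18 HPLC (0.01% TFA/acetonitrile gradient, UV 214 nm) and peak-area integration.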

The target of experiment [3] is T2, Growth hormone-releasing hormone receptor (Rattus norvegicus, UniProt Q02644).
T2 sequence (Q02644 whole entry): T1 sequence (whole entry)
As to the kind of experiment: Compound was tested to Inhibit [125I]-Growth hormone-releasing factor in rat adenopituitary homogenates. In a few lines:
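Anterior pituitaries from 2-month-old male Sprague-Dawley rats homogenized in ice-cold 50 mM Tris-HCl pH 7.4 with 5 mM MgCl2, 5 mM EDTA. Homogenate (70–75 µg protein) incubated with 35–50 pM [125I-Tyr10]hGRF(1-44)NH2 and peptide at 0–1000 nM in Tris-HCl buffer pH 7.4 with 5 mM EDTA, 5 mM MgCl2, 0.42% BSA, 60 min at 23 °C. Nonspecific binding defined with 2.4 µM rGRF(1-29)NH2. Bound fraction separated by centrifugation and gamma-counted. IC50 fitted with LIGAND. Mean ± SEM of three experiments, each in duplicate or triplicate.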

As for `CC[C@H](C)[C@H](NC(=O)[C@H](C)NC(=O)[C@H](CC(=O)O)NC(=O)[C@H](C)NC(=O)[C@@H](N)Cc1ccc(O)cc1)C(=O)N[C@@H](Cc1ccccc1)C(=O)N[C@H](C(=O)N[C@@H](CC(N)=O)C(=O)N[C@@H](CO)C(=O)N[C@@H](Cc1ccc(O)cc1)C(=O)N[C@@H](CCCN=C(N)N)C(=O)N[C@@H](CCCCN)C(=O)N[C@H](C(=O)N[C@@H](CC(C)C)C(=O)NCC(=O)N[C@@H](CCC(N)=O)C(=O)N[C@@H](CC(C)C)C(=O)N[C@@H](CO)C(=O)N[C@@H](C)C(=O)N[C@@H](CCCN=C(N)N)C(=O)N[C@@H](CCCCN)C(=O)N[C@@H](CC(C)C)C(=O)N[C@@H](CC(C)C)C(=O)N[C@@H](CCC(N)=O)C(=O)N[C@@H](CC(=O)O)C(=O)N[C@H](C(=O)N[C@@H](CCSC)C(=O)N[C@@H](CO)C(=O)N[C@@H](CCCN=C(N)N)C(N)=O)[C@@H](C)CC)C(C)C)[C@@H](C)O`, the Activity in experiment [1] was determined as 100%. The Residual peptide remaining after 60 min in experiment [2] worked out at 81%. As usually defined, the IC50 is the point on the concentration scale where inhibition reaches its midpoint. Turning to H-YADAIFTNSYRKVLGQLSARKLLQDIMS-NH2, the Activity in experiment [1] was found to be 28%. 20.2 nM corresponded to half-maximal inhibition in experiment [3] (IC50). Taken in the same sequence, the figures for H-HADAIFTSSYRRILGQLYARKLLHEIMNR-NH2 were 57% and 9.8 nM.

In experiment [1], H-YADAIFTNSYRKVLGQLSARKLLQDISR-NH2 yielded an Activity of 62%. With H-YADAIFTNSYRKLGQLSARKLLQDIMSR-NH2, the Residual peptide remaining after 60 min in experiment [2] was 89%. In addition, the half-maximal inhibitory concentration (IC50) in experiment [3] is above 1000 nM. As for `CC[C@H](C)[C@H](NC(=O)[C@H](C)NC(=O)[C@H](CC(=O)O)NC(=O)[C@H](C)NC(=O)[C@H](Cc1ccc(O)cc1)NC(=O)CCCN)C(=O)N[C@@H](Cc1ccccc1)C(=O)N[C@H](C(=O)N[C@@H](CC(N)=O)C(=O)N[C@@H](CO)C(=O)N[C@@H](Cc1ccc(O)cc1)C(=O)N[C@@H](CCCN=C(N)N)C(=O)N[C@@H](CCCCN)C(=O)N[C@H](C(=O)N[C@@H](CC(C)C)C(=O)NCC(=O)N[C@@H](CCC(N)=O)C(=O)N[C@@H](CC(C)C)C(=O)N[C@@H](CO)C(=O)N[C@@H](C)C(=O)N[C@@H](CCCN=C(N)N)C(=O)N[C@@H](CCCCN)C(=O)N[C@@H](CC(C)C)C(=O)N[C@@H](CC(C)C)C(=O)N[C@@H](CCC(N)=O)C(=O)N[C@@H](CC(=O)O)C(=O)N[C@H](C(=O)N[C@@H](CCSC)C(=O)N[C@@H](CO)C(=O)N[C@@H](CCCN=C(N)N)C(N)=O)[C@@H](C)CC)C(C)C)[C@@H](C)O`, the Activity in experiment [1] was determined as 41%. In the case of H-YADAIFTNSYRKVLGQLSARKLLQDMSR-NH2, the Activity in experiment [1] stood at 30%. This molecule registered an IC50 in experiment [3] of 20.3 nM.

In the case of `CC[C@H](C)[C@H](NC(=O)[C@H](C)NC(=O)[C@H](CC(=O)O)NC(=O)[C@H](C)NC(=O)[C@H](Cc1ccc(O)cc1)NC(=O)CCCCCN)C(=O)N[C@@H](Cc1ccccc1)C(=O)N[C@H](C(=O)N[C@@H](CC(N)=O)C(=O)N[C@@H](CO)C(=O)N[C@@H](Cc1ccc(O)cc1)C(=O)N[C@@H](CCCN=C(N)N)C(=O)N[C@@H](CCCCN)C(=O)N[C@H](C(=O)N[C@@H](CC(C)C)C(=O)NCC(=O)N[C@@H](CCC(N)=O)C(=O)N[C@@H](CC(C)C)C(=O)N[C@@H](CO)C(=O)N[C@@H](C)C(=O)N[C@@H](CCCN=C(N)N)C(=O)N[C@@H](CCCCN)C(=O)N[C@@H](CC(C)C)C(=O)N[C@@H](CC(C)C)C(=O)N[C@@H](CCC(N)=O)C(=O)N[C@@H](CC(=O)O)C(=O)N[C@H](C(=O)N[C@@H](CCSC)C(=O)N[C@@H](CO)C(=O)N[C@@H](CCCN=C(N)N)C(N)=O)[C@@H](C)CC)C(C)C)[C@@H](C)O`, in experiment [1], the Activity came out at 85%. The molecule H-ADAIFTNSYRKVLAQLSARKLLQDIMSR-NH2 yielded an Activity in experiment [1] of 1.5%.

For the molecule H-YADAIFTNSYRKVLGQLSARKLLQIMSR-NH2, in experiment [1], the Activity amounted to 33%. With H-YADAIFTNSYRKVLQLSARKLLQDIMSR-NH2, the Residual peptide remaining after 60 min in experiment [2] came out at 88%. Moreover, the concentration for half-maximal inhibition (IC50) in experiment [3] was found to be 1000 nM.
